Laboratory results as given in ChEMBL document CHEMBL3856250, “Discovery of 6-Fluoro-5-(R)-(3-(S)-(8-fluoro-1-methyl-2,4-dioxo-1,2-dihydroquinazolin-3(4H)-yl)-2-methylphenyl)-2-(S)-(2-hydroxypropan-2-yl)-2,3,4,9-tetrahydro-1H-carbazole-8-carboxamide (BMS-986142): A Reversible Inhibitor of Bruton's Tyrosine Kinase (BTK) Conformationally Constrained by Two …” (J Med Chem, 2016).
≈ marks a conversion by molar mass, not a printed value.

Key:
[1] = target: T1, Tyrosine-protein kinase BTK (Homo sapiens, UniProt Q06187); assay: Inhibition of BTK in human whole blood basophils assessed as suppression of FceRI/anti-IgE-stimulated CD63 surface expression; assay type: tissue-based
[2] = AUC in mouse at 10 mg/kg; assay type: ADME, organism-based; settings: in vivo
Cytochrome P450 2C9 = Cytochrome P450 2C9 (Homo sapiens, UniProt P11712); assay: Inhibition of CYP2C9 (unknown origin); assay type: ADME
[3] = target: T1, Tyrosine-protein kinase BTK; assay: Inhibition of BTK in human peripheral B cells assessed as suppression of CD40/CD40L-stimulated CD69 surface expression; assay type: cell-based
[4] = Half life in dog at 1 mg/kg, iv; assay type: ADME, organism-based, Canis lupus familiaris; settings: in vivo
[5] = Cmax in rat at 5 mg/kg, po; assay type: ADME, organism-based; set-up: dose 5 mg/kg, route oral; settings: in vivo
[6] = Oral bioavailability in cynomolgus monkey at 4 mg/kg; assay type: ADME, organism-based, Macaca fascicularis; settings: in vivo
[7] = Protein binding in monkey plasma; assay type: ADME, cell-free, Macaca mulatta; settings: rhesus monkey, read-out: PPB (converted)
[8] = MRT in dog at 1 mg/kg, iv; assay type: ADME, organism-based, Canis lupus familiaris; settings: in vivo
[9] = Oral bioavailability in dog at 2 mg/kg; assay type: ADME, organism-based, Canis lupus familiaris; settings: in vivo
[10] = Protein binding in dog plasma; assay type: ADME, cell-free, Canis lupus familiaris; settings: read-out: PPB (converted)
[11] = Oral bioavailability in mouse at 3 mg/kg; assay type: ADME, organism-based; settings: in vivo
[12] = Tmax in rat at 5 mg/kg, po; assay type: ADME, organism-based; settings: in vivo
[13] = Volume of distribution at steady state in rat at 2 mg/kg, iv; assay type: ADME, organism-based; settings: in vivo, read-out: Vdss
[14] = target: Proto-oncogene tyrosine-protein kinase Src (Homo sapiens, UniProt P12931); assay: Inhibition of SRC (unknown origin)
[15] = Tmax in mouse at 6 mg/kg, po; assay type: ADME, organism-based; settings: in vivo
[16] = Clearance in rat at 2 mg/kg, iv; assay type: ADME, organism-based; settings: in vivo
[17] = Drug metabolism in po dosed rat plasma assessed as isomerization of atropisomeric center after 24 hrs; assay type: ADME, organism-based; settings: read-out: Drug metabolism
[18] = target: T1, Tyrosine-protein kinase BTK; assay: Inhibition of BTK in human peripheral B cells assessed as suppression of BCR/anti-IgM/IgG-stimulated CD86 surface expression; assay type: cell-based
[19] = Cmax in mouse at 6 mg/kg, po; assay type: ADME, organism-based; set-up: dose 6 mg/kg, route oral; settings: in vivo
[20] = Aqueous solubility of the compound; assay type: physicochemical; settings: aqueous medium
[21] = target: T2, Tyrosine-protein kinase ITK/TSK (Homo sapiens, UniProt Q08881); assay: Inhibition of ITK in human peripheral T cells assessed as suppression of TCR/anti-CD3-stimulated protein catalyzed PLCgamma1 phosphorylation; assay type: cell-based, T-cell
T2 sequence (Q08881 whole entry): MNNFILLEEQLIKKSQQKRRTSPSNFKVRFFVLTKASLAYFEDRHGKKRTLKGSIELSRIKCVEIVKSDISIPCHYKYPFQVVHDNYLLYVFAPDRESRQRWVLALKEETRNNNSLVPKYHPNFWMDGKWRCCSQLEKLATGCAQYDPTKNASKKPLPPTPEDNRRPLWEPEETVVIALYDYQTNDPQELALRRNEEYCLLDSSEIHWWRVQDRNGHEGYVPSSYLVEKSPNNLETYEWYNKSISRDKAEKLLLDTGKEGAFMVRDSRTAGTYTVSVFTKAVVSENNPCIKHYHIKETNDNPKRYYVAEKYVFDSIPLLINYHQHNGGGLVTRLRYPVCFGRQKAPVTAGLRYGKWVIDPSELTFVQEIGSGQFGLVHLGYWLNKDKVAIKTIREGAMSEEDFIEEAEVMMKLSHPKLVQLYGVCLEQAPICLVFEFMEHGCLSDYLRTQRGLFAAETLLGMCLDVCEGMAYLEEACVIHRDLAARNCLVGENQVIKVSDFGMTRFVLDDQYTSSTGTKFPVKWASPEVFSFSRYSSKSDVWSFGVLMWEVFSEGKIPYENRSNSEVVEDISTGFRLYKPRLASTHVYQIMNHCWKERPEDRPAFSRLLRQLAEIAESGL

Mus musculus = assay: Antiathritis activity in anticollagen antibody-induced arthritis BALB/c mouse model assessed as reduction in LPS-induced paw swelling at 20 mg/kg, po qd followed by LPS addition on day 3 measured after 11 days relative to control; assay type: functional; set-up: scale not given: the % may be the effect or the level left
[22] = Permeability of the compound at pH 7.4 by PAMPA assay; assay type: ADME; settings: read-out: permeability
[23] = Clearance in mouse at 3 mg/kg, iv; assay type: ADME, organism-based; settings: in vivo
[24] = MRT in mouse at 3 mg/kg, iv; assay type: ADME, organism-based; settings: in vivo
[25] = AUC in mouse at 6 mg/kg, po; assay type: ADME, organism-based; settings: in vivo
[26] = Volume of distribution at steady state in dog at 1 mg/kg, iv; assay type: ADME, organism-based, Canis lupus familiaris; settings: in vivo, read-out: Vdss
[27] = Half life in cynomolgus monkey at 2 mg/kg, iv; assay type: ADME, organism-based, Macaca fascicularis; settings: in vivo
[28] = Tmax in cynomolgus monkey at 4 mg/kg, po; assay type: ADME, organism-based, Macaca fascicularis; settings: in vivo
[29] = Mutagenicity in Salmonella typhimurium by Ames test; assay type: toxicity; settings: salmonella enterica subsp. enterica serovar typhimurium
[30] = Solubility of the compound in fasted state stimulated intestinal fluid; assay type: ADME; settings: fasted state simulated intestinal fluid (FaSSIF)
[31] = target: Tyrosine-protein kinase BTK (Mus musculus, UniProt P35991); assay: Inhibition of BTK in mouse whole blood assessed as suppression of BCR/anti-IgM/IgG-stimulated CD69 surface expression after 18 hrs with agitation by FITC-staining based FACS analysis; assay type: tissue-based
How it was run: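 Mouse whole blood was incubated with compound and stimulated with F(ab′)2 goat anti-mouse IgG+IgM (100 μg/mL) in the same way as the human assay (18 h, 37 °C, agitation). B cells were gated by APC anti-CD19, and CD69 was quantified as FITC MFI by FACS.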

[32] = MRT in rat at 2 mg/kg, iv; assay type: ADME, organism-based; settings: in vivo
[33] = Volume of distribution at steady state in cynomolgus monkey at 2 mg/kg, iv; assay type: ADME, organism-based, Macaca fascicularis; settings: in vivo, read-out: Vdss
[34] = Solubility of the compound in fed state stimulated intestinal fluid; assay type: ADME; settings: fed state simulated intestinal fluid (FeSSIF)
[35] = Half life in mouse at 3 mg/kg, iv; assay type: ADME, organism-based; settings: in vivo
Cytochrome P450 3A4 = Cytochrome P450 3A4 (Homo sapiens, UniProt P08684); assay: Inhibition of CYP3A4 (unknown origin); assay type: ADME
[36] = Clearance in dog at 1 mg/kg, iv; assay type: ADME, organism-based, Canis lupus familiaris; settings: in vivo
[37] = target: Voltage-gated inwardly rectifying potassium channel KCNH2 (Homo sapiens, UniProt Q12809); assay: Inhibition of human ERG by patch clamp assay
[38] = Cmax in cynomolgus monkey at 4 mg/kg, po; assay type: ADME, organism-based, Macaca fascicularis; set-up: dose 4 mg/kg, route oral; settings: in vivo
[39] = Cmax in mouse at 10 mg/kg, iv or po; assay type: ADME, organism-based; settings: in vivo
[40] = AUC in dog at 2 mg/kg, po; assay type: ADME, organism-based, Canis lupus familiaris; settings: in vivo
[41] = Cmax in dog at 2 mg/kg, po; assay type: ADME, organism-based, Canis lupus familiaris; set-up: dose 2 mg/kg, route oral; settings: in vivo
[42] = Half life in rat at 2 mg/kg, iv; assay type: ADME, organism-based; settings: in vivo

T1 sequence (Q06187 whole entry): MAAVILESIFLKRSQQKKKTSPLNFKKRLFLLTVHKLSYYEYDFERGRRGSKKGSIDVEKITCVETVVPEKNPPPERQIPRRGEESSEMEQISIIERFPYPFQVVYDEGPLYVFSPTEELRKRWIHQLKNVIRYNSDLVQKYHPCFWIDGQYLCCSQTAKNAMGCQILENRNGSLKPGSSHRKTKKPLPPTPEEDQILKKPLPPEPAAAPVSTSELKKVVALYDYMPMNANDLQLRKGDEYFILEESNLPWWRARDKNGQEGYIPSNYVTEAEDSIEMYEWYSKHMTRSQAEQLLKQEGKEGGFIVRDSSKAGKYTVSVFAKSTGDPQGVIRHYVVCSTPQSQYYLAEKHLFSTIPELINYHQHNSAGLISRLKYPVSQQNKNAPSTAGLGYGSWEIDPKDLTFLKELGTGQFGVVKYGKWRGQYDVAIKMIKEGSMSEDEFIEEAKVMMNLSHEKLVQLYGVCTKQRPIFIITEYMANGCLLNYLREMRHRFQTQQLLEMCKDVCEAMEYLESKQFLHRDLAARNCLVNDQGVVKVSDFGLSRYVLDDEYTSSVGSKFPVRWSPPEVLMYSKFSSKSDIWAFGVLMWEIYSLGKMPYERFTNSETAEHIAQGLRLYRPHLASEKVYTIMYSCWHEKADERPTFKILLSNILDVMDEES
Chain of Proto-oncogene tyrosine-protein kinase Src (P12931 2-536 limits assumed): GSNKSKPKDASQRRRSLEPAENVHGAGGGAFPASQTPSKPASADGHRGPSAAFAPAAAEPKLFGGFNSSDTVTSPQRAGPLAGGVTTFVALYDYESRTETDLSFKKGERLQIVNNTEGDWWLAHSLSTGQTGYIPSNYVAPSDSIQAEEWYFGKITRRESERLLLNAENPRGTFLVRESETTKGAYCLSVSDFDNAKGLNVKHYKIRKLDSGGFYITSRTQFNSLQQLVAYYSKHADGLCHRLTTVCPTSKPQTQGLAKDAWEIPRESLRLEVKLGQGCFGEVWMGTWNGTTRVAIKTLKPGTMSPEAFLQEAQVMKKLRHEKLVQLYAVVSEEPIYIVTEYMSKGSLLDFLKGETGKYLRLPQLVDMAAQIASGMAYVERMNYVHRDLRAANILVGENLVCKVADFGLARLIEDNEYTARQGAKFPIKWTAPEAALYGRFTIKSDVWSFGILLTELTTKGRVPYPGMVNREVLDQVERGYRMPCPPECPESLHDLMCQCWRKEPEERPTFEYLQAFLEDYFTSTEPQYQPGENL
Chain of Voltage-gated inwardly rectifying potassium channel KCNH2 (Q12809 whole entry): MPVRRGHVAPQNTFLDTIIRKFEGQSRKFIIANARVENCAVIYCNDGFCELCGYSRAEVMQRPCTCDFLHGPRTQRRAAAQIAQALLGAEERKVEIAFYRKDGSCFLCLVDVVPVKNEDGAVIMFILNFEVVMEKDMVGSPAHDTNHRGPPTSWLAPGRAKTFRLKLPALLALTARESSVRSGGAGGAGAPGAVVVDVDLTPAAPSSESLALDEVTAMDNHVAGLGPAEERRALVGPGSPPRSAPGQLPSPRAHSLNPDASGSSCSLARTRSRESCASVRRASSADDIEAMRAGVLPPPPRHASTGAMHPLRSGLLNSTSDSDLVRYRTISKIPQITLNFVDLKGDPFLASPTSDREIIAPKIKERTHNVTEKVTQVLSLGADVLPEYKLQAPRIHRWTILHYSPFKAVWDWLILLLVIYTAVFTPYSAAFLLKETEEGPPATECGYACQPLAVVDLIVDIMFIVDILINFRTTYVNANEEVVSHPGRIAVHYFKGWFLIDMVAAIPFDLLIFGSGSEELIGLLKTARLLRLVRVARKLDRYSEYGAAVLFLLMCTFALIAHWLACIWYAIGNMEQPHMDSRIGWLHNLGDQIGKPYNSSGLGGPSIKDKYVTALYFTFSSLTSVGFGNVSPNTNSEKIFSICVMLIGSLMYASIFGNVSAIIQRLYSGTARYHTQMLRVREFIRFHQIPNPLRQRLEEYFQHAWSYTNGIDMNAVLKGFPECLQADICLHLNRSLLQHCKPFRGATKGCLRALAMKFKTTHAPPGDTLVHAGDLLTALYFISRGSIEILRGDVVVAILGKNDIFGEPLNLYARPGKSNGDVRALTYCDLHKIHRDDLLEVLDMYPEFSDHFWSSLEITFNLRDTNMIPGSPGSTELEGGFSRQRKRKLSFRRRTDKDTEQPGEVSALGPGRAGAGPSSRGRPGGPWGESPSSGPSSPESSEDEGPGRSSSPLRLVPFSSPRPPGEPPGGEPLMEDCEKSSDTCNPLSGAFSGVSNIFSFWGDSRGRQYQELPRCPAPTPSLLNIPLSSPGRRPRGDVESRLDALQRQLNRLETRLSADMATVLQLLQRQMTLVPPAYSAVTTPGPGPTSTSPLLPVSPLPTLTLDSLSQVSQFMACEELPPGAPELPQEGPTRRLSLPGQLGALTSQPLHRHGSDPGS
Chain of Cytochrome P450 3A4 (P08684 whole entry): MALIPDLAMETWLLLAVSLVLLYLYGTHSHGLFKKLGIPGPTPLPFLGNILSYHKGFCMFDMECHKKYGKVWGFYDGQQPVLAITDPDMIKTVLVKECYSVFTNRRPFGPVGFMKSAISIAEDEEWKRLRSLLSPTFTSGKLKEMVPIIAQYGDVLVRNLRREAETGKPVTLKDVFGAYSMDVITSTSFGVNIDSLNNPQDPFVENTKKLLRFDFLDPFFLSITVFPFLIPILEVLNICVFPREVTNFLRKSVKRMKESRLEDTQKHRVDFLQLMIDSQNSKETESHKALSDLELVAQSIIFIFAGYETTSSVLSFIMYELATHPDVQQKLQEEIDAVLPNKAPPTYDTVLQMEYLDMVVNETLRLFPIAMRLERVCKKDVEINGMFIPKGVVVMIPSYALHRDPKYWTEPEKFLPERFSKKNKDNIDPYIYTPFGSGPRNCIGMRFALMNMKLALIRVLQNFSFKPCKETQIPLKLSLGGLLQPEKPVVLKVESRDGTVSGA
Chain of Cytochrome P450 2C9 (P11712 whole entry): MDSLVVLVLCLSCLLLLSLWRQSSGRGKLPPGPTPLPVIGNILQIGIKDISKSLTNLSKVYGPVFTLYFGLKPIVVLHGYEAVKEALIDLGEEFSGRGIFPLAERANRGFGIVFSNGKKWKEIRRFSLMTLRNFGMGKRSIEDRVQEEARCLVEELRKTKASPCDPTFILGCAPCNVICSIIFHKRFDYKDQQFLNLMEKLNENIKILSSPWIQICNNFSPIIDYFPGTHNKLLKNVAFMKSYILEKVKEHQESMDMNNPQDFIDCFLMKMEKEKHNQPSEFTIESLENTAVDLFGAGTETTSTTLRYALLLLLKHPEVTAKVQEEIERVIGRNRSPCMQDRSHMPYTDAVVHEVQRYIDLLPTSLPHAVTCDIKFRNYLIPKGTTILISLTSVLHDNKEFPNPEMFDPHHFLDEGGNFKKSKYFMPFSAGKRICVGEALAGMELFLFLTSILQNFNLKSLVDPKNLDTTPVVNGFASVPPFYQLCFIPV
Chain of Tyrosine-protein kinase BTK (Mus musculus, UniProt P35991) (P35991 whole entry): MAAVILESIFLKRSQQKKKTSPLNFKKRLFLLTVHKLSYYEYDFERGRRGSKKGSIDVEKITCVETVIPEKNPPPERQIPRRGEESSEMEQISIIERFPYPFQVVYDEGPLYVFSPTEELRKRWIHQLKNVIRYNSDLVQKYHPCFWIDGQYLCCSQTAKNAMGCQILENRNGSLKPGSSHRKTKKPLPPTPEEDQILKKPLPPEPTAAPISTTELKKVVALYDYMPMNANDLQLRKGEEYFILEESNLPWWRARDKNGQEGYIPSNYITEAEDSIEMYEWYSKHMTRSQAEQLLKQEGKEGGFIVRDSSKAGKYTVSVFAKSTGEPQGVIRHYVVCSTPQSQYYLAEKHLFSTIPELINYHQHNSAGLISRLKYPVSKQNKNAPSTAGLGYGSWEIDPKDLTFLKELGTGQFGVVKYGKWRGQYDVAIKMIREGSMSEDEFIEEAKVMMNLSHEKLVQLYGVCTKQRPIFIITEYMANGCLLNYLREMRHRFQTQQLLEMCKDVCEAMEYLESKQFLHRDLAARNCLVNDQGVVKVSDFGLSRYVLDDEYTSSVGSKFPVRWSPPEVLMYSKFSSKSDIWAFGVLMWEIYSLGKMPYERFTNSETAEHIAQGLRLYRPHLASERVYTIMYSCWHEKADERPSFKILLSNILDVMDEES

SMILES: Cc1c(-c2c(F)cc(C(N)=O)c3[nH]c4c(c23)CC[C@H](C(C)(C)O)C4)cccc1-n1c(=O)c2cccc(F)c2n(C)c1=O (atropisomer R) [BMS-986142]
- IC50 [1]: 89 nM
- AUC [2]: 39 µM·h
- IC50 (Cytochrome P450 2C9): 17100 nM
- IC50 [3]: > 10000 nM
- half-life [4]: 13 h
- Cmax [5]: 2300 nM
- bioavailability [6]: 33%
- fraction unbound [7]: 0.012
- MRT [8]: 18 h
- bioavailability [9]: 100%
- fraction unbound [10]: 0.009
- bioavailability [11]: 93%
- Tmax [12]: 3 h
- Vd [13]: 1.3 L/kg
- IC50 [14]: 1100 nM
- Tmax [15]: 1 h
- clearance [16]: 4.2 mL/min/kg
- metabolised at 24 h [17]: < 2%
- IC50 [18]: 4 nM
- Cmax [19]: 4900 nM
- solubility [20]: < 4 µg/mL
- IC50 [21]: 410 nM
- Activity (Mus musculus): 100%
- Papp [22]: 72.5 ×10⁻⁶ cm/s
- clearance [23]: 4.1 mL/min/kg
- MRT [24]: 4.8 h
- AUC [25]: 39 µM·h
- Vd [26]: 3.4 L/kg
- half-life [27]: 5.1 h
- Tmax [28]: 3.7 h
- Activity [29]: Non-Toxic
- solubility [30]: 18 µg/mL (≈ 31.4 µM)
- IC50 [31]: 140 nM
- MRT [32]: 5.1 h
- Vd [33]: 3 L/kg
- solubility [34]: 368 µg/mL (≈ 643 µM)
- half-life [35]: 3.4 h
- IC50 (Cytochrome P450 3A4): 8500 nM
- clearance [36]: 3.2 mL/min/kg
- IC50 [37]: 5500 nM
- Cmax [38]: 850 nM
- Cmax [39]: 4900 nM
- AUC [40]: 16 µM·h
- Cmax [41]: 1200 nM
- half-life [42]: 3.6 h
